This passage reports MIC and Ratio results from ChEMBL document CHEMBL1152985, “Contributions of the combined effects of topoisomerase mutations toward fluoroquinolone resistance in Escherichia coli” (2007).

The subject of assay [1] is Escherichia coli. Briefly: Antibacterial activity against Escherichia coli 1596 containing parC K84 mutant assessed as decrease in MIC by Etest relative to MIC for Escherichia coli 1608 containing gyrA mutant. Type of assay: functional. The gist of the method:
(§1)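 Defined isogenic E. coli strains in a C600 background (parent 1609); mutations introduced by λ Red recombineering with temperature-sensitive pSIM5, overnight recovery after electroporation, plasmid cured at 37°C. Fluoroquinolone MICs were read by Etest per the manufacturer's instructions. MICs above the Etest limit were measured by broth macrodilution per CLSI guidelines. Results are expressed as fold change in MIC relative to the comparator strain.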

Assay [2] concerns Escherichia coli. Briefly: Antibacterial activity against Escherichia coli 1596 containing gyrA L83 and parC I80, G84 mutants assessed as increase in MIC by Etest relative to MIC for Escherichia coli 1608 containing gyrA mutant. Type of assay: functional. Put shortly:
as §1

In assay [3] the test system is Escherichia coli. Briefly: Antibacterial activity against Escherichia coli 1608 containing gyrA L83, Y87 mutants assessed as increase in MIC by Etest relative to MIC for wild type Escherichia coli 1609.
The subject of assay [4] is Escherichia coli. The assay is described as follows: Antibacterial activity against Escherichia coli SKM9 containing gyrA L83, Y87 and parC L80 mutants assessed as increase in MIC by Etest relative to MIC for Escherichia coli 1596 containing gyrA L83 and parC L80 mutants.
Assay [5] has as its system Escherichia coli. The assay is described as follows: Antibacterial activity against Escherichia coli SKM18 containing gyrA L83, Y87 and parC I80, G84 mutants assessed as increase in MIC by Etest relative to MIC for Escherichia coli SKM9 containing gyrA L83, Y87 and parC L80 mutants.
The test system of assay [6] is Escherichia coli. The assay is described as follows: Antibacterial activity against Escherichia coli 1608 containing gyrA L83 mutant assessed as increase in MIC by Etest relative to MIC for wild type Escherichia coli 1609. Type of assay: functional. Put shortly:
as §1

By MIC is commonly meant the smallest concentration in the dilution series that meets the test's criterion for growth inhibition. `Cc1c(F)c(N2CCNC(C)C2)cc2c1c(=O)c(C(=O)O)cn2C1CC1` (configuration not stated) [GREPAFLOXACIN]: in assay [1], the MIC amounted to 0.014 mg/L.
In the case of `C[C@H]1COc2c(N3CCN(C)CC3)c(F)cc3c(=O)c(C(=O)O)cn1c23.C[C@H]1COc2c(N3CCN(C)CC3)c(F)cc3c(=O)c(C(=O)O)cn1c23.O` [LEVOFLOXACIN], the Ratio in assay [2] is 1; in assay [3] it was 5; in assay [4] it was 9.
Regarding `C[C@@H]1CN(c2c(F)c(N)c3c(=O)c(C(=O)O)cn(C4CC4)c3c2F)C[C@H](C)N1` [SPARFLOXACIN], the MIC in assay [1] was found to be 0.008 mg/L.
Consider `CO/N=C1\CN(c2nc3c(cc2F)c(=O)c(C(=O)O)cn3C2CC2)CC1CN` (configuration not stated) [GEMIFLOXACIN], for which the values for the Ratio in assay [2], in assay [3] and in assay [4] were 1, 5 and 9, respectively. For the same molecule, in assay [1], the MIC came to 0.007 mg/L.
Take `CCn1cc(C(=O)O)c(=O)c2cc(F)c(N3CCNCC3)cc21` [NORFLOXACIN]: the Ratio in assay [2] is recorded as 5; in assay [3], 5; in assay [4], 9.
Consider `COc1c(N2CCNC(C)C2)c(F)cc2c(=O)c(C(=O)O)cn(C3CC3)c12` (configuration not stated) [GATIFLOXACIN], for which the Ratio in assay [2] is given as 1; in assay [3] it was 5; in assay [4], 9; in assay [5], 2.
For `COc1c(N2C[C@@H]3CCCN[C@@H]3C2)c(F)cc2c(=O)c(C(=O)O)cn(C3CC3)c12` [MOXIFLOXACIN], the Ratio in assay [2] is reported as 1; in assay [6] it was 1; in assay [3] it was 5; in assay [4], 9; in assay [5], 10. In addition, the MIC in assay [1] stood at 0.028 mg/L.
